The values below come from ChEMBL document CHEMBL4024773, “The Magic of Crystal Structure-Based Inhibitor Optimization: Development of a Butyrylcholinesterase Inhibitor with Picomolar Affinity and in Vivo Activity” (J Med Chem, 2018).

Data set [1] concerns the target Butyrylcholinesterase (Rattus norvegicus) (UniProt Q9JKC1). Conditions: 300 uM.
Data set [2] deals with T1, Acetylcholinesterase (Mus musculus, UniProt P21836).
T1 sequence (P21836 whole entry): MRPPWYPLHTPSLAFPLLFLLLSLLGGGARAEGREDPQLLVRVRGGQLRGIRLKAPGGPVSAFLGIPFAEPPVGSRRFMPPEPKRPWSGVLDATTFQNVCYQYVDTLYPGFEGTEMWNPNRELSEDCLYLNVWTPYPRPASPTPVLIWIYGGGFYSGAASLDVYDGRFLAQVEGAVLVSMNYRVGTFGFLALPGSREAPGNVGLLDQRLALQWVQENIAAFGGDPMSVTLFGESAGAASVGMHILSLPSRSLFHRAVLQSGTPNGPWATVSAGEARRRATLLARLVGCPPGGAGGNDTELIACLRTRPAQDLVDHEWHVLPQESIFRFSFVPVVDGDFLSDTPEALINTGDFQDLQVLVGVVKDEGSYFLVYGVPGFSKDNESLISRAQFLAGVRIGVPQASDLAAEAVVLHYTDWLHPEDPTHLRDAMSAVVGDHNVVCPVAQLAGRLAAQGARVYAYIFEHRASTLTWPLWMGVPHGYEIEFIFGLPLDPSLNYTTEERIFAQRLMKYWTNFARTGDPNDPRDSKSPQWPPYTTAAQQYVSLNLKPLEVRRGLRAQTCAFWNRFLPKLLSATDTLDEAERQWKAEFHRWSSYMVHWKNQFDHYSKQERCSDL
Briefly: Inhibition of mouse AChE using acetylthiocholine iodide as substrate preincubated for 300 secs followed by substrate addition measured for 1 min by Ellman's method. A digest of the protocol: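 Inhibition of murine AChE measured by the Ellman method with acetylthiocholine iodide as substrate. IC50 determined only where inhibition reached at least 50% at 10 µM. Otherwise recorded as IC50 >10 µM.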

Data set [3] concerns the target T2, Cholinesterase (Homo sapiens, UniProt P06276). The data set is described as follows: Inhibition of recombinant human BChE using butyrylthiocholine iodide as substrate preincubated for 300 secs followed by substrate addition measured for 1 min by Ellman's method.
For data set [4] the following is noted: human, hepatocytes, 2 h.
The nature of data set [5]: Half life in human plasma at 1 uM by HPLC-MS/MS analysis. The class given is ADME, cell-free.
Data set [6] deals with Mus musculus. The data set is described as follows: Reversal of scopolamine-induced hyperlocomotion in C57BL/6J mouse assessed as speed of swimming at 30 mg/kg, ip administered 60 mins prior to test post scopolamine challenge measured on day 7 by Morris water maze test (reference value: 0.20 meter/s). The format is functional.
Data set [7] can be described thus: Drug metabolism in cryopreserved human hepatocytes assessed as (+/-)-N-((1-(2,3-Dihydro-1H-inden-2-yl)piperidin-3-yl)methyl)-N-(2-(methylamino)ethyl)-2-naphthamide dihydrochloride formation at 1 uM after 120 mins by HPLC-MS/MS analysis. The format is ADME, cell-based, Hepatocyte. Conditions: 2 h. A digest of the protocol: (§1)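 Flurazepam, naloxone and propranolol, which are high-extraction […] references, served as positive controls.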

The nature of data set [8]: in vitro. Conditions: human, SH-SY5Y cells.
Data set [9] in a line: Stability of the compound in human plasma assessed as compound remaining at 1 uM after 120 mins by HPLC-MS/MS analysis. To be noted: read-out: Stability. The format is ADME, cell-free.
The nature of data set [10]: Ratio of drug level in brain to plasma in Wistar Han rat at 10 mg/kg, ip after 1 hr by LC-MS/MS analysis. The format is ADME, organism-based. To be noted: read-out: BPR. Put shortly: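 Rats received a single intraperitoneal injection of 10 mg/kg. Brain tissue (µg/kg) and blood plasma (µg/L) concentrations were measured 1 h later and reported as mean ±SEM. The brain-to-plasma ratio was calculated from these concentrations.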

Data set [11] relates to Mus musculus. Briefly: Toxicity in Albino Swiss CD-1 mouse assessed as reduction in locomotor activity by measuring number of light beam crossings at 30 mg/kg, ip measured at 24 to 30 mins post dose. Conditions: in vivo. The format is organism-based. Put shortly: (§2)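 Mice were given 30 mg/kg intraperitoneally, the same dose used in the Morris water-maze task. Safety was assessed with a locomotor activity test monitored over time, rotarod at 6, 18 and 24 rpm, and observation for acute cholinergic adverse signs.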

A short description of data set [12]: Drug uptake in Wistar Han rat plasma at 10 mg/kg, ip after 1 hr by LC-MS/MS analysis. The format is ADME, organism-based.
Data set [13] in a line: Protein binding in human plasma at 10 uM after 4 hrs by HPLC-MS/MS analysis. The format is ADME, cell-free. To be noted: read-out: PPB (converted).
The nature of data set [14]: Apparent permeability across apical to basolateral side in human Caco2 cells at 100 uM after 20 mins by fluorescein dye based HPLC-UV analysis. The class given is ADME, cell-based. Conditions: Caco-2. A digest of the protocol:
(§3)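 Caco-2 permeability (Papp) was measured bidirectionally, absorptive apical-to-basolateral and eliminatory basolateral-to-apical. The efflux ratio was calculated as Papp(B–A)/Papp(A–B).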

The nature of data set [15]: in vitro. Conditions: human, HepG2 cells.
Data set [16] relates to Brain. To be noted: rat, in vivo, ip, 10 mg/kg, 1 h.
A short description of data set [17]: Apparent permeability across basolateral to apical side in human Caco2 cells at 100 uM after 20 mins by fluorescein dye based HPLC-UV analysis. The class given is ADME, cell-based. To be noted: Caco-2. A digest of the protocol: as §3
Data set [18] is described as follows: Half life in cryopreserved human hepatocytes at 1 uM after 120 mins by HPLC-MS/MS analysis. The format is ADME, cell-based, Hepatocyte. Put shortly:
as §1

In data set [19] the test system is Mus musculus. Briefly: Toxicity in Albino Swiss CD-1 mouse assessed as acute adverse cholinergic effects at 30 mg/kg, ip. The format is organism-based. To be noted: in vivo. A digest of the protocol:
as §2

Data set [20] has as its system Mus musculus. Briefly: Toxicity in Albino Swiss CD-1 mouse assessed as motor impairment at 30 mg/kg, ip using rod revolving at 6, 18, or 24 rpm after 60 mins by rotarod test. The format is organism-based. To be noted: in vivo, 1 h. Put shortly: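 Rotarod test in mice given 30 mg/kg intraperitoneally, the dose used in the water maze tests. Motor performance recorded at rod speeds of 6, 18 and 24 rpm.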

The nature of data set [21]: Apparent intrinsic clearance in cryopreserved human hepatocytes assessed per million cells at 1 uM after 120 mins by HPLC-MS/MS analysis. The class given is ADME, cell-based, Hepatocyte. Conditions: 2 h. A digest of the protocol:
as §1

The target in data set [22] is T2, Cholinesterase. To be noted: 5 to 10 nM.
In data set [23] the test system is Mus musculus. Briefly: Reversal of scopolamine-induced hyperlocomotion in C57BL/6J mouse assessed as speed of swimming at 10 mg/kg, ip administered 60 mins prior to test post scopolamine challenge measured on day 7 by Morris water maze test (reference value: 0.20 meter/s). The class given is functional.
For data set [24], the system named is Mus musculus. The data set is described as follows: Reversal of scopolamine-induced memory impairment in C57BL/6J mouse assessed as decrease in traveled distance to reach the escape platform at 10 mg/kg, ip administered 60 mins prior to test post scopolamine challenge measured on day 7 by Morris water maze test. The class given is functional, organism-based.

Data set [25] concerns Mus musculus. The data set is described as follows: Reversal of scopolamine-induced memory loss in C57BL/6J mouse assessed as decrease in escape latency time at 10 mg/kg, ip administered 60 mins prior to test post scopolamine-challenge measured on day 7 by Morris water maze test. The format is functional, organism-based.
The nature of data set [26]: Drug level in cryopreserved human hepatocytes treated with HCl salt of (+/-)-N-((1-(2,3-Dihydro-1H-inden-2-yl)piperidin-3-yl)methyl)-N-(2-(dimethylamino)ethyl)-2-naphthamide Dichloride at 1 uM after 120 mins by HPLC-MS/MS analysis. The format is ADME, cell-based, Hepatocyte. To be noted: 2 h. Put shortly: as §1
A short description of data set [27]: Efflux ratio of apparent permeability from basolateral to apical side over apical to basolateral side in human Caco2 cells. The format is ADME, cell-based. To be noted: Caco-2. (Caco-2 cells form a polarised layer with tight junctions and transporters.)
Data set [28] concerns the target T2, Cholinesterase. The data set is described as follows: Competitive inhibition of recombinant human BChE using butyrylthiocholine iodide as substrate at pH 8 by stopped flow assay.

Calls of active or inactive are those of the source.

In general, IC50 refers to the concentration that gives 50% inhibition. One may read the half-life as the time needed for the level to fall by half in the phase considered. A higher half-life goes with slow decline. In general, CC50 refers to the concentration at which the toxic effect on the cells reaches its halfway point. By Papp A→B is commonly meant how fast a substance crosses the layer from the apical side. In general, Papp B→A refers to the apparent permeability from the basolateral to the apical side of a cell layer. The efflux ratio is a quotient of directional permeabilities that is used to spot active efflux. Broadly, the Ki is the dissociation constant of the complex between target and ligand, obtained from inhibition or displacement.

T2 sequence (P06276 whole entry): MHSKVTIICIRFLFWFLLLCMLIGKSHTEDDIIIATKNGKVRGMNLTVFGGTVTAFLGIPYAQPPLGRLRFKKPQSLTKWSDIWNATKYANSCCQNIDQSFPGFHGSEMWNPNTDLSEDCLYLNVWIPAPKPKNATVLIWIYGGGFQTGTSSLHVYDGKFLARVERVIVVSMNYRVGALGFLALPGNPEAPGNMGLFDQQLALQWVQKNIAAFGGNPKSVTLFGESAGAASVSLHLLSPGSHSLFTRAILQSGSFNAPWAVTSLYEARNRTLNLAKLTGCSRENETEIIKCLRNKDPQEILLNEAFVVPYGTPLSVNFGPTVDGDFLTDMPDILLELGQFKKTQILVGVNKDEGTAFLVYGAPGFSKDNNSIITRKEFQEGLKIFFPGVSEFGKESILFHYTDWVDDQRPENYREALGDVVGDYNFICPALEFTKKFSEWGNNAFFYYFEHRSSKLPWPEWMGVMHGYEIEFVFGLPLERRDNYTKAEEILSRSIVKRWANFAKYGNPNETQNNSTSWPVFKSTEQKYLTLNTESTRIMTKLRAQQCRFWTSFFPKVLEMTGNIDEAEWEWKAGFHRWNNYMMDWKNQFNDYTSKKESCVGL
Chain of Butyrylcholinesterase (Rattus norvegicus) (Q9JKC1 as listed by the source): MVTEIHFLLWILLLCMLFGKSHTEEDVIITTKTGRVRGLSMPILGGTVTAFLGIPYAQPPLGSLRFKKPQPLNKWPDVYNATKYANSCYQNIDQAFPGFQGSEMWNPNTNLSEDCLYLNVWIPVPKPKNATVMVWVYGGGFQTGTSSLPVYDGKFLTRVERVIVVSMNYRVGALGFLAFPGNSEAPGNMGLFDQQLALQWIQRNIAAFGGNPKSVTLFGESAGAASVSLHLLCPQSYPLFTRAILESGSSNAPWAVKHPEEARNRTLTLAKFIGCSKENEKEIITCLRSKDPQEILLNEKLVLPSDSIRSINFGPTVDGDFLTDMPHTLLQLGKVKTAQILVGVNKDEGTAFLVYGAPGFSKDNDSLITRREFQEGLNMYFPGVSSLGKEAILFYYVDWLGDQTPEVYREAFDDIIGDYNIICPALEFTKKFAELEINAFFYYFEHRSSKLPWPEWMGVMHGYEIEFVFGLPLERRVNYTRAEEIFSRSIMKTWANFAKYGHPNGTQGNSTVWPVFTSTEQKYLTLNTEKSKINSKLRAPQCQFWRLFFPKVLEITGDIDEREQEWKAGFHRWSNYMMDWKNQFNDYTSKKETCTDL

Regarding `COCCN(CC1CCCN(Cc2ccccc2)C1)S(=O)(=O)c1ccc2ccccc2c1` (configuration not stated), the inhibition result in data set [1] is “Active”. For the same molecule, in data set [2], the concentration for half-maximal inhibition (IC50) was > 10 µM.
As to `COCCN(CC1CCN(Cc2ccccc2)CC1)C(=O)c1ccc2ccccc2c1`, the IC50 is 0.702 µM in data set [3] and > 10 µM in [2].
For the molecule `O=c1cc(C(F)(F)F)c2ccc(O)cc2o1`, the Stability result in [4] is “Unstable”.
With `CN(C)CCN(CC1CCCN(C2Cc3ccccc3C2)C1)C(=O)c1ccc2ccccc2c1.Cl` (racemic), the half-life at 1 µM in data set [5] and in [18] was > 2 h throughout. In addition, the Activity is listed as 0.18 meter/s in data set [6], “Toxic” in [11], “Non-Toxic” in data set [19] and “Non-Toxic” in data set [20]. The Drug metabolism result in data set [7] is “Metabolite_Detected”. Also, in data set [8], it took 6.63 µM to reach half-maximal cytotoxicity (CC50 at 48 h). In data set [9], the remaining at 2 h, 1 µM was found to be 76%. Moreover, in data set [10], the Kp at 1 h worked out at 1.47. For the same molecule, the concentration at 1 h in [12] worked out at 169 ng/mL. For the same molecule, in data set [13], the fraction unbound at 4 h, 10 µM is 0.07. Besides, in [14], the Papp A→B at 20 min, 100 µM came out at 28 ×10⁻⁶ cm/s. Further, in data set [15], the CC50 at 24 h was determined as 33.9 µM. In data set [16], this molecule registered a Drug uptake of 248 µg/kg. The Papp B→A at 20 min, 100 µM in data set [17] stood at 46.1 ×10⁻⁶ cm/s. For the same molecule, the “CLH(app)” value in [21] is < 8.2 µL/min.
For the molecule `CCN(CC)CCN1C(=O)CN=C(c2ccccc2F)c2cc(Cl)ccc21` [FLURAZEPAM], the Stability entry in data set [4] was “Unstable”.
Turning to `COCCN(CC1CCCN(C2Cc3ccccc3C2)C1)C(=O)c1ccc2ccccc2c1` (single isomer, unassigned; (+)), the deltaG in [22] was -11.9 kcal/mol.
With `COc1cc2c(cc1OC)C(=O)C(CC1CCN(Cc3ccccc3)CC1)C2` (configuration not stated) [DONEPEZIL], in data set [12], the concentration at 1 h is 2 to 300 ng/mL.
Regarding `COCCN(CC1CCCN(C2Cc3ccccc3C2)C1)C(=O)c1ccc2cc(Br)ccc2c1` (racemic), the IC50 in data set [3] is 0.41 µM; in data set [2] it was > 10 µM.
On the same counts, the results for `COCCCN(CC1CCCN(C2Cc3ccccc3C2)C1)C(=O)c1ccc2ccccc2c1` (racemic) are 0.0382 µM and > 10 µM.
For `COc1cc2c(cc1OC)C(=O)C(CC1CCN(Cc3ccccc3)CC1)C2.Cl` (configuration not stated) [DONEPEZIL HYDROCHLORIDE], the Activity in data set [23] turned out to be 0.15 meter/s.
Regarding `COc1cc2c(cc1OC)C(=O)C(CC1CCN(Cc3ccccc3)CC1)C2` (configuration not stated), the outcome in data set [24] and in data set [25] was Active.
With `COCCN(CC1CCCN(Cc2ccccc2)C1)C(=O)c1ccc2ccccc2c1` (racemic), the values for the IC50 in [3] and in [2] were 0.23 µM and > 10 µM, respectively.
Take `CNCCN(CC1CCCN(C2Cc3ccccc3C2)C1)C(=O)c1ccc2ccccc2c1.Cl.Cl` (racemic): the IC50 in data set [3] worked out at 0.018 µM. Further, in [26], the Drug metabolism entry is “Metabolite_Detected”.
On to `O=C(NCC1CCCN(Cc2ccccc2)C1)c1ccc2ccccc2c1` (racemic), for which the IC50 in data set [3] was 1.44 µM; in [2] it was > 10 µM.
As for `COC(=O)c1ccccc1-c1c2ccc(=N)cc-2oc2cc(N)ccc12.Cl` [RHODAMINE123], in data set [14], the Papp A→B at 20 min, 100 µM was determined as 1.1 ×10⁻⁶ cm/s. The efflux ratio in data set [27] turned out to be 7.3. The Papp B→A at 20 min, 100 µM in data set [17] amounted to 7.7 ×10⁻⁶ cm/s.
For the molecule `O=C(NCC1CCCN(C2Cc3ccccc3C2)C1)c1cccc2ccccc12` (racemic), the IC50 in data set [3] was 0.067 µM; in data set [2], > 10 µM.
Turning to `CN(C)CCN(CC1CCCN(C2Cc3ccccc3C2)C1)C(=O)c1ccc2ccccc2c1` (racemic), the IC50 in data set [2] was > 10 µM.
On to `c1ccc2c(NCCCCCCCNc3c4c(nc5ccccc35)CCCC4)c3c(nc2c1)CCCC3`, for which the inhibition constant (Ki) in data set [28] was 0.000163 µM.
Take `O=C(NCC1CCCN(Cc2nc3ccccc3s2)C1)c1ccc2ccccc2c1` (racemic): the IC50 in data set [3] was 0.632 µM; in data set [2], > 10 µM.
